An excerpt weighted towards active compounds, which were near 1.8% of everything screened.
H9c2 TAG inh – triacylglycerol accumulation inhibition. H9c2 cells, Nile Red lipid (TAG) fluorescence; cells loaded with 200 µM oleic acid. inhibition, % at 12.5 µM. 0.66% of 230,000 active;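 active = pattern-corrected inhibition of lipid staining of at least 50% with the nuclear-stain viability signal not falling by more than 50%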
Lipid droplet – hepatic lipid droplet formation modulation; AML12 mouse hepatocytes, oleate lipid droplets, BODIPY imaging; inhibition, % at 6.5 µM; 0.4% of 240,000 active; AID 1656;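 active = lipid droplet intensity inhibited by at least 50%, with more than 500 cells counted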
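Material: mouse AML12 hepatocyte cell line, fixed after treatment; Timing: compound with oleate, overnight; Technique: high-content imaging of BODIPY-stained droplets and DAPI nuclei; Probe or stimulus: oleate, 100 µM final; Dosing: compound at 6.5 µM only.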
697 NFkB inh – inhibitors of the PMA/ionomycin-induced NF-kB reporter in 697 B cells. 0.33% of 330,000 active. inhibition, % at 4 µM. 697 B-cell NF-kB luciferase reporter, 16 h; in the data active = inhibition above about 35%
Gli-Sufu antag – antagonists of Gli-Sufu signaling. inhibition, % at 5 µM. 0.74% of 340,000 active. AID 588413. Sufu-KO-LIGHT fibroblasts, Gli luciferase reporter luminescence;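 active = inhibition above about 55%, limit read from the data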
iPSC survival up – hiPSC single-cell survival enhancement; ATPlite luminescence; 100% = ROCK inhibitor wells, 0% = DMSO; survival enhancement, % at 20 µM; 0.044% of 360,000 active; AID 602274; in the data active = survival enhancement above about 18%;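 also: cells exposed to compounds for 16 hours before the ATP read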
Jurkat NFkB inh – inhibitors of the PMA/ionomycin-induced NF-kB reporter in Jurkat cells; PMA/ionomycin-induced NF-kB luciferase reporter, luminescence; inhibition, % at 4 µM; 0.53% of 330,000 active; AID 435003; in the data active = inhibition above about 50%
Gli antag conf – Gli-SUFU antagonism confirmation, single concentration; inhibition, % at 5 µM; 40% of 2,500 active; shares compounds with Gli-Sufu antag; Sufu-KO-LIGHT cells, Gli luciferase reporter, luminescence;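 active = mean inhibition at 5 µM reaching about 45%, limit read from the data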
SufuKO cytotox – cytotoxic in Gli-SUFU antagonist counter-screen; Sufu-KO-LIGHT cells cytotoxicity, ATP luminescence; AID 651994; 32% of 2,500 active; shares compounds with Gli-Sufu antag; cytotoxicity, % at 5 µM;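 active = mean cytotoxicity at 5 µM above about 25%, limit read from the data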;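 also: cells exposed to compound overnight for roughly 16 to 18 hours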
Wnt3a counter – counter-screen for Gli-SUFU antagonists: Wnt3a reporter inhibition; shares compounds with Gli-Sufu antag; Wnt-LIGHT cells, Wnt3a-driven luciferase reporter, luminescence; inhibition, % at 6.25 µM; AID 651995; 20% of 2,500 active;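 active = mean inhibition above about 25%, limit read from the data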
A number is an active result; - = inactive; . = no result shown.

SMILES | H9c2 TAG inh | Lipid droplet | 697 NFkB inh | Gli-Sufu antag | iPSC survival up | Jurkat NFkB inh | Gli antag conf | SufuKO cytotox | Wnt3a counter
CN(CC(=O)Nc1cccc(F)c1)C(=O)CSc1ccccc1 | - | . | - | - | - | - | . | . | .
O=C(NNc1cc(N2CCOCC2)nc(N2CCOCC2)n1)C12CC3CC(CC(C3)C1)C2 | . | - | - | - | - | - | . | . | .
CCN(CC)CCC(C)OC(c1ccccc1)c1ccccc1 (stereo not drawn) | - | - | - | - | - | - | . | . | .
Cc1ccc(NC(=O)Cc2nn(C)c(=O)c3ccccc23)cc1F | - | . | - | 67 | - | - | 66 | 29 | -
CCCCOC(=O)/C=C/c1ccc(OC(=O)OC)c(OC(=O)OC)c1 | . | - | - | 62 | - | - | 46 | - | 37
O=C(Nc1ccc(OC(F)F)c(Cl)c1)Nc1ccc2c(c1)OCO2 | - | - | - | - | - | - | . | . | .
CN(C)CCCN(C(=O)c1cc(-c2cccs2)nc2ccccc12)c1nc2c(F)cccc2s1 | - | - | - | - | - | - | . | . | .
Cc1ccccc1NC(=S)N(CCc1c(C)[nH]c2ccc(F)cc12)Cc1ccncc1 | - | - | - | 59 | - | - | - | 26 | -
Cc1cc(C)nc(N/N=C2/CCCC/C2=C\c2ccccc2)n1 | - | - | - | 74 | - | - | - | - | -
O=C(/C=C/c1ccc(Cl)cc1Cl)c1nc2ccccc2[nH]1 | - | . | - | - | - | - | . | . | .
CCOC(=O)C(NC(C)=O)(OCc1ccccc1)C(F)(F)F (stereo not drawn) | - | - | - | - | - | - | . | . | .
COc1ccc(CN(C)Cc2nc(Cc3cccc(F)c3)no2)c2cccnc12 | - | - | - | 62.7 | - | - | 54.3 | - | 26.7
O=C1Cc2cc(CCN3CCN(c4nsc5ccccc45)CC3)c(Cl)cc2N1 | . | - | . | . | . | . | . | . | .
O=C(CSc1ccc(Cl)cc1)NC1CCCc2ccccc21 (stereo not drawn) | . | - | - | - | - | - | . | . | .
CCCc1nc(SCC(=O)Nc2nnc(SCC)s2)c2c(=O)n(C)c(=O)n(C)c2n1 | - | - | - | 58 | - | - | 56 | 35 | -
O=C(OCC(=O)c1ccc[nH]1)c1cncc(Br)c1 | - | . | - | - | - | - | . | . | .
Cc1ccc(S(=O)(=O)N2CCC(C(=O)NNC(=O)c3ccc(F)cc3)CC2)cc1 | - | - | - | - | - | - | . | . | .
Cc1[nH]c2ccc(F)cc2c1CCN(Cc1ccncc1)C(=S)Nc1cccc(F)c1 | - | - | - | - | - | - | . | . | .
O=C(c1ccccc1)N1CCN(CC#Cc2ccccc2)CC1 | - | . | - | 99 | - | - | - | - | -
CC[C@@]12C(=O)N(c3cccc(F)c3)C(=O)N1[C@H](c1ccc(Cl)cc1)[C@@H]1C(=O)N(C3CCCCC3)C(=O)[C@@H]12 | . | . | - | - | - | - | . | . | .
O=C(NCCCN1CCOCC1)c1cccnc1 | . | - | - | - | - | - | . | . | .
O=C(COc1ccc(Br)cc1)NCCCNC(=O)c1cccnc1 | - | - | - | 58.7 | - | - | - | - | -
CCC(CO)Oc1cc(NCc2ccc(O)cc2)c2ncn(C(C)C)c2c1 (stereo not drawn) | - | . | - | - | - | - | . | . | .
CC(=O)Nc1cccc(C(=O)OCc2ccc([N+](=O)[O-])cc2)c1 | . | - | - | 63 | - | - | - | - | -
O=C(Nc1ccccc1)OCCOc1ccc(Br)cc1 | - | - | - | - | - | - | . | . | .
SMILES | H9c2 TAG inh | Lipid droplet | 697 NFkB inh | Gli-Sufu antag | iPSC survival up | Jurkat NFkB inh | Gli antag conf | SufuKO cytotox | Wnt3a counter
COc1ccc2nc(NC(=O)c3cc(C)oc3C)sc2c1 | - | - | - | - | - | - | . | . | .
COc1ccc(-c2nc(-c3ccccc3)nc(N3CCN(C)CC3)c2C#N)cc1 | - | . | - | - | - | - | . | . | .
Cc1ccccc1-c1cc(-c2ccccc2O)n[nH]1 | - | - | - | - | - | - | . | . | .
COc1cccc(-c2cc(C(F)(F)F)n3nc(N)nc3n2)c1 | - | - | - | 78 | - | - | - | - | -
CCN(CC(=O)Nc1c(F)cccc1F)C(=O)CCNC(=O)c1ccco1 | - | . | - | - | - | - | . | . | .
COc1ccc(C2CC(C(F)(F)F)n3nc(CO)c(Cl)c3N2)cc1OC (stereo not drawn) | . | . | - | 92 | - | - | - | - | -
COc1ccc(S(=O)(=O)N(C)C)cc1NC(=O)c1ccc2c(c1)NC(=O)C(C)S2 (stereo not drawn) | - | . | - | - | - | - | . | . | .
CCN1CCN(C(=O)N2CCOCC2)CC1 | - | - | - | - | - | - | . | . | .
COc1ccc(-c2nc(N)ncc2-c2csc(C)n2)c(O)c1 | . | . | - | 99 | - | - | - | - | -
CC(Sc1nc2ccccc2c(=O)n1C)C(=O)NC1CCCCC1C (stereo not drawn) | - | . | - | 59.2 | - | - | 55.1 | - | -
Cc1c(/C=N/NC(=O)c2ccccc2O)c2ccccn2c1C(=O)c1ccc(F)cc1 | . | - | - | 79 | - | - | 71 | - | -
COc1ccccc1OCCNC(=O)C1CC(=O)N(c2cccc(SC)c2)C1 (stereo not drawn) | - | . | - | 95 | - | - | - | - | -
CCc1nc2c(OCCC3CCCCC3)cccn2c1N(C)C(=O)C(C)C | - | . | . | . | - | . | . | . | .
COCc1cc(C)nc(SCC[N+](C)(C)CC(=O)Nc2cccc(C(F)(F)F)c2)c1C#N | - | - | - | - | - | - | . | . | .
COc1ccc(C(=O)NN(C)c2nc(-c3ccccc3)nnc2C(F)(F)F)cc1 | - | . | - | - | - | - | . | . | .
CCO[C@H]1OC(C(=O)N2CCCCCCC2)=C[C@@H](c2ccccc2)[C@@H]1CCCO | - | - | - | - | - | - | . | . | .
CC(C)C(NS(=O)(=O)c1cccc2nsnc12)C(=O)NC1CCCCC1C (stereo not drawn) | . | - | - | 58 | - | - | - | - | -
CC(=O)c1ccc(N2CCN(c3ccc(C(F)(F)F)cn3)CC2)cc1 | . | - | . | - | - | . | 52 | - | -
O=C(CN1CCN(C(=O)CNC(=O)c2ccc(N3CCCC3=O)cc2)CC1)Nc1cccc(F)c1 | - | . | . | . | - | . | . | . | .
O=C(N/N=C/c1cccs1)c1cc(-c2ccc(Cl)s2)[nH]n1 | . | - | - | - | - | - | . | . | .
Cc1ccc[n+](CC(=O)Nc2cc(C(F)(F)F)ccc2Cl)c1 | . | - | - | - | - | - | . | . | .
CCCCn1c(N)c(N(CCC(C)C)C(=O)c2ccc([N+](=O)[O-])s2)c(=O)[nH]c1=O | - | . | - | - | - | - | . | . | .
NC(N)=N/N=C/c1ccccc1 | . | - | - | - | - | - | . | . | .
COc1cc(OC)c(NS(=O)(=O)c2ccc(Cl)c(C(=O)OC(C)C(=O)N3CCCC3)c2)cc1Cl (stereo not drawn) | . | - | - | - | - | - | - | - | -
Cc1ccc(CNC(=O)c2ccc(N3CCC4(CC3)CC(c3cccc(Br)c3)=NO4)c(NC(=O)c3ccc(Cl)c([N+](=O)[O-])c3)c2)cc1 | - | . | - | - | - | - | . | . | .
